Data on two compounds can be found in ChEMBL document CHEMBL4480426, “Novel multi-target directed ligands based on annelated xanthine scaffold with aromatic substituents acting on adenosine receptor and monoamine oxidase B. Synthesis, in vitro and in silico studies” (Bioorg Med Chem, 2019).

Some results are limits rather than exact numbers.

Data set [1] has as its target T1, Amine oxidase [flavin-containing] B (Homo sapiens, UniProt P27338).
T1 sequence (P27338 whole entry): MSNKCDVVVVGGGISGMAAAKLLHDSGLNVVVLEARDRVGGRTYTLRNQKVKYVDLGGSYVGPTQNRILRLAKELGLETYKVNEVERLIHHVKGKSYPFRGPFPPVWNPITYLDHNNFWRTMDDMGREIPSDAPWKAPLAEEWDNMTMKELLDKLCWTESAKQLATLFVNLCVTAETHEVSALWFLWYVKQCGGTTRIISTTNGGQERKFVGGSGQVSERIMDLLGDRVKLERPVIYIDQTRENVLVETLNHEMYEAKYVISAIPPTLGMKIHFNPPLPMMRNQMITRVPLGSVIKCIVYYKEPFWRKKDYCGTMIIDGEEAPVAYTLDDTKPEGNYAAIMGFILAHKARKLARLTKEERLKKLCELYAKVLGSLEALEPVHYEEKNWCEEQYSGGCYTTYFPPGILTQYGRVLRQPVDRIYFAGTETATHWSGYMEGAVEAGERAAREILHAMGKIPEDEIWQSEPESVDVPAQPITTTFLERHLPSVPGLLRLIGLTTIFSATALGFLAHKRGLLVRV
The data set is described as follows: Inhibition of recombinant human MAOB expressed in baculovirus infected BTI insect cells using p-tyramine as substrate preincubated for 30 mins followed by substrate addition and measured over 45 mins by horseradish peroxidase-Amplex Red-coupled fluorometric assay. The method, boiled down:
(§1)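 Human recombinant MAO-A or MAO-B enzyme. Activity detected fluorometrically with the Amplex Red monoamine oxidase assay.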

The target of the next data set is T2, Adenosine receptor A3 (Homo sapiens, UniProt P0DMS8).
T2 sequence (P0DMS8 whole entry): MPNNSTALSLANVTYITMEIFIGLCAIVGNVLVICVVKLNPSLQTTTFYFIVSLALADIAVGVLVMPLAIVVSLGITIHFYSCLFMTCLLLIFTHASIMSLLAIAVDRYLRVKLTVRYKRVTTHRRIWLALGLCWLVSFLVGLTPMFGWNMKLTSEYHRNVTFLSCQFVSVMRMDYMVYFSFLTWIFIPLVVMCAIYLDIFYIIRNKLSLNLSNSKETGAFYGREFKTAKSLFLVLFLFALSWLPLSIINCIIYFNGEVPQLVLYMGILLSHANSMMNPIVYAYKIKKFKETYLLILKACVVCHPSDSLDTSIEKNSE
The data set is described as follows: Displacement of [3H]PSB11 from recombinant human adenosine A3 receptor expressed in CHO cells. The data set is classed as cell-based. (In general: Loss of bound radioactivity is the signal in a displacement assay; it reports binding, not function.)

The next data set concerns HepG2. The data set is described as follows: Hepatotoxicity against human HepG2 cells assessed as reduction in cell viability at 100 uM measured after 72 hrs by CellTiter96 Aqueous non-radioactive cell proliferation assay. In kind it is toxicity, cell-based. The following applies: hepg2, 72 h. An outline of the steps: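 HepG2 cells seeded at 1.5×10^4 cells/well in MEM with 4.5 g/L glucose and 10% FBS, grown 24 h at 37 °C, 5% CO2. Compounds diluted in the same medium and applied for 72 h. CellTiter 96 AQueous reagent then added for 2 h, absorbance read at 490 nm. One-way ANOVA with Bonferroni post test.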

A further data set addresses T3, Adenosine receptor A1 (Rattus norvegicus, UniProt P25099).
T3 sequence (P25099 whole entry): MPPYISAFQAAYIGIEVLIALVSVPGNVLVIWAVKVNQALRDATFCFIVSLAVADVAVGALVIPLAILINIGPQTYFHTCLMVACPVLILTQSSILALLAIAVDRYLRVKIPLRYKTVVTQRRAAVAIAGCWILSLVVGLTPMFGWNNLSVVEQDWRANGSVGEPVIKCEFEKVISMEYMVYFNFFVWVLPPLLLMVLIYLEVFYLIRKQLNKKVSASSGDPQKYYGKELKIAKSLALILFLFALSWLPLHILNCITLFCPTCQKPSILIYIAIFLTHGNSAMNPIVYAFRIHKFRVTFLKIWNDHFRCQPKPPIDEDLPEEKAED
The data set is described as follows: Displacement of [3H]CCPA from adenosine A1 receptor in rat brain cortical membranes. The data set is classed as cell membranes.

Data set [2] concerns the target T4, Amine oxidase [flavin-containing] A (Homo sapiens, UniProt P21397).
T4 sequence (P21397 whole entry): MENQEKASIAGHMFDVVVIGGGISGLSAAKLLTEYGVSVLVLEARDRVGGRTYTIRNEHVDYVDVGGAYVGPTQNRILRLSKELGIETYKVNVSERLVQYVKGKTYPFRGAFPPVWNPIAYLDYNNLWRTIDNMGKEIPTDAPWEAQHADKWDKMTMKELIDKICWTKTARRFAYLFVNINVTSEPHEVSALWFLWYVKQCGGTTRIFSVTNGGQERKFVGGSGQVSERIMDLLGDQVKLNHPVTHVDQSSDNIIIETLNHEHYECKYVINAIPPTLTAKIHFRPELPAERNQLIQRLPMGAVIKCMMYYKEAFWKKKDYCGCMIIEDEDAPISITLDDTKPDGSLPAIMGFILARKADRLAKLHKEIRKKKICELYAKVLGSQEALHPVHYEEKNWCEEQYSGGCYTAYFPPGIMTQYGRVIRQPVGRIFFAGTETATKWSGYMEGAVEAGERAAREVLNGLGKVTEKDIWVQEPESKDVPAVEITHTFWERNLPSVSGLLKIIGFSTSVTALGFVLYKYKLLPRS
Briefly: Inhibition of recombinant human MAOA expressed in baculovirus infected BTI insect cells using p-tyramine as substrate preincubated for 30 mins followed by substrate addition and measured over 45 mins by horseradish peroxidase-Amplex Red-coupled fluorometric assay. An outline of the steps:
as §1

Data set [3] in a line: Antioxidant activity assessed as increase in total ferric ion reducing activity at 1000 uM using FeCl3.6H2O and TPTZ incubated for 10 mins under dark condition by FRAP assay relative to control. The data set is classed as functional. More on the design: scale not given: the % may be the effect or the level left. An outline of the steps:
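FRAP reagent made by mixing 10 parts 300 mM acetate buffer pH 3.6, 1 part 10 mM TPTZ in 40 mM HCl and 1 part 20 mM FeCl3·6H2O. Reagent mixed with compound solution, 10 min at room temperature in the dark. Ferrous-TPTZ complex read at 593 nm. Result is absorbance increase versus solvent sample. FeSO4·7H2O standard curve, 37.5–1200 μM.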

The target in data set [4] is T4, Amine oxidase [flavin-containing] A. Briefly: Inhibition of recombinant human MAOA expressed in baculovirus infected BTI insect cells at 1 to 100 uM using p-tyramine as substrate preincubated for 30 mins followed by substrate addition and measured over 45 mins by horseradish peroxidase-Amplex Red-coupled fluorometric assay relative to control. The following applies: 0.75 h. The method, boiled down:
as §1

The test system of a further data set is Brain. Briefly: Antioxidant activity in rat brain homogenate assessed as inhibition of FeCl2/ascorbic acid-induced lipid peroxidation by measuring reduction in TBARS level at 1000 uM preincubated for 5 mins followed by FeCl2/ascorbic acid addition and measured after 30 mins relative to control. The data set is classed as functional, tissue-based. More on the design: scale not given: the % may be the effect or the level left. An outline of the steps:
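Rat brain homogenate in 0.9% saline, 10 mg tissue/ml, preincubated 5 min at 37 °C with compound or vehicle. Peroxidation started with 0.5 mM FeCl2 plus 2 mM ascorbic acid (added-solution concentrations). After 30 min, stopped with 0.2% BHT. Thiobarbituric acid reagent added, heated 15 min in boiling water, TBARS extracted into n-butanol and read at 532 nm. Carvedilol as reference.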

Another data set has as its target T5, Adenosine receptor A2b (Homo sapiens, UniProt P29275).
T5 sequence (P29275 whole entry): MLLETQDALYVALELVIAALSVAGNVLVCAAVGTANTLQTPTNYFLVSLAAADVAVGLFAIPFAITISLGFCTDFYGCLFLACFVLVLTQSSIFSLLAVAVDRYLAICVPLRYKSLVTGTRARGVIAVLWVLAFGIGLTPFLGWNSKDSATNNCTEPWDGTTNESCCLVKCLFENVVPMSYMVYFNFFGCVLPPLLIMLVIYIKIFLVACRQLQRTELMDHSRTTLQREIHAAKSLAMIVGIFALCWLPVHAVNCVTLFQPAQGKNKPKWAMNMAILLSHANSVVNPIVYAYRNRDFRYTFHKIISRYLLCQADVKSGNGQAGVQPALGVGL
Briefly: Displacement of [3H]PSB603 from recombinant human adenosine A2b receptor expressed in HEK293 cells. The data set is classed as cell-based.

In a further data set the target is Adenosine receptor A2a (Homo sapiens, UniProt P29274). Briefly: Displacement of [3H]MSX2 from recombinant human adenosine A2a receptor expressed in HEK293 cells. In kind it is cell-based.
Data set [5] concerns the target Adenosine receptor A1 (Rattus norvegicus) (UniProt P25099). Briefly: Displacement of [3H]CCPA from rat adenosine A1 receptor.

For orientation: IC50 means the concentration that gives 50% inhibition. By Ki is commonly meant a measure of affinity in units of concentration, obtained from inhibition or displacement.

Chain of Adenosine receptor A2a (P29274 whole entry): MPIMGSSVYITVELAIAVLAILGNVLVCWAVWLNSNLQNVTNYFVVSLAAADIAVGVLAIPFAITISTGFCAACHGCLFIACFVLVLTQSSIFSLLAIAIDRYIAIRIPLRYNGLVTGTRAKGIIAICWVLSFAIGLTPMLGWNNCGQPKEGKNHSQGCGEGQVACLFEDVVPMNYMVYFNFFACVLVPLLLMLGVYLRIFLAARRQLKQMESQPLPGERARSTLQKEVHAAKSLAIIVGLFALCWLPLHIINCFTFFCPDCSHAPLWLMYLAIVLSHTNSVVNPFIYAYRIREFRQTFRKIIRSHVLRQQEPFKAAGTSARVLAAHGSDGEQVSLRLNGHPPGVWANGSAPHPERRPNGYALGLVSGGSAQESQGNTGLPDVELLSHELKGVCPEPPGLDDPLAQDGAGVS

Consider `Cn1c(=O)c2c(nc3n2CCCN3Cc2ccccc2Br)n(C)c1=O`, for which the figures for the IC50 in data set [1] and in data set [2] were 0.15 µM and more than 1 µM, respectively. Besides, the Ki at Adenosine receptor A3 was more than 1 µM; at Adenosine receptor A1 it was 2.32 µM; at Adenosine receptor A2b it was more than 1 µM; on Adenosine receptor A2a, 1.61 µM. Besides, the Activity entry with HepG2 is “Toxic”; in data set [3] it was 3.4%; in the data set on Brain, 29.5%. In data set [4], the “inhibition (INH)” value is 1%.

`Cn1c(=O)c2c(nc3n2CCCN3Cc2cccc(Cl)c2)n(C)c1=O` gave a Ki in data set [5] of 0.802 to 1.12 µM.
